The values below come from ChEMBL document CHEMBL1128417, “Synthesis and opioid activity of conformationally constrained dynorphin A analogues. 1. Conformational constraint in the "message" sequence” (J Med Chem, 1995).

Molecules are shown by their SMILES.

The species entered for assay [1] is Cavia porcellus. Kind of assay: In vitro inhibition of electrically evoked contractions of the guinea pig ileum (GPI). The assay is classed as functional. A digest of the protocol: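 Guinea pig ileum preparation, electrically stimulated; peptidase inhibitors (10 µM bestatin, 0.3 µM thiorphan) added to the tissue bath 5 min before each experiment. IC50 for inhibition of contractions taken from at least three replicates in tissues from different animals.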

Assay [2] concerns the target Kappa-type opioid receptor (Cavia porcellus, UniProt P41144). In words: Compound was evaluated for binding affinity against Opioid receptor kappa 1 using as the radioligand using competition binding assays.
Assay [3] deals with Delta-type opioid receptor (Rattus norvegicus, UniProt P33533). In words: Compound was evaluated for binding affinity against delta opioid receptor of rat forebrain using [3H]-DPDPE as the radioligand using competition binding assays.
For a further assay, the target named is Mu-type opioid receptor (Rattus norvegicus, UniProt P33535). Kind of assay: Compound was evaluated for binding affinity against Opioid receptor mu 1 of rat forebrain using [3H]DAMGO as the radioligand using competition binding assays.
The species named for assay [4] is Cavia porcellus. Kind of assay: Relative potency against electrically evoked contractions of the guinea pig ileum(GPI). Also on record: reference not given here. It is filed as functional.
Assay [5] concerns the target T1, Opioid receptors; mu & delta (Homo sapiens) (UniProt P41143+P35372). Kind of assay: Ki ratio which is the ratio of Ki of k opioid receptor to the Ki of mu opioid receptor to the Ki of delta opioid receptor; 1/2.2/47. The assay is classed as protein assay.
Assay [6] addresses T1, Opioid receptors; mu & delta (Homo sapiens). Kind of assay: Ki ratio which is the ratio of Ki of k opioid receptor to the Ki of mu opioid receptor to the Ki of delta opioid receptor; 1.3/1/27. The assay is classed as protein assay.
Assay [7] has the same target. Kind of assay: Ki ratio which is the ratio of Ki of k opioid receptor to the Ki of mu opioid receptor to the Ki of delta opioid receptor; 1/1.3/92. The assay is classed as protein assay.
For assay [8] the target is unchanged. Kind of assay: Ki ratio which is the ratio of Ki of k opioid receptor to the Ki of mu opioid receptor to the Ki of delta opioid receptor; 3.6/1/74. It is filed as protein assay.

In the assay filed under Cavia porcellus [1], `CC[C@H](C)[C@H](NC(=O)[C@H](CCCN=C(N)N)NC(=O)[C@H](CCCN=C(N)N)NC(=O)[C@@H]1CNC(=O)C[C@@H](NC(=O)[C@@H](N)Cc2ccc(O)cc2)C(=O)NCC(=O)N[C@@H](Cc2ccccc2)C(=O)N1)C(=O)N[C@@H](CCCN=C(N)N)C(=O)N1CCC[C@H]1C(=O)N[C@@H](CCCCN)C(=O)N[C@@H](CC(C)C)C(=O)N[C@@H](CCCCN)C(N)=O` [listing 1 of 2 here] displayed an IC50 of 0.16 nM. Also, the Ki in assay [2] was found to be 0.22 nM; in assay [3], 10.2 nM; on Mu-type opioid receptor it was 0.49 nM.
As to `CC[C@H](C)[C@H](NC(=O)[C@H](CCCN=C(N)N)NC(=O)[C@H](CCCN=C(N)N)NC(=O)[C@H](CC(C)C)NC(=O)[C@H](Cc1ccccc1)NC(=O)CNC(=O)CNC(=O)[C@@H](N)Cc1ccc(O)cc1)C(=O)N[C@@H](CCCN=C(N)N)C(=O)N1CCC[C@H]1C(=O)N[C@@H](CCCCN)C(=O)N[C@@H](CC(C)C)C(=O)N[C@@H](CCCCN)C(N)=O` [listing 1 of 2 here], the IC50 in the assay filed under Cavia porcellus [1] was found to be 0.22 nM.
In the assay listed under Cavia porcellus [1], `CC[C@H](C)[C@H](NC(=O)[C@H](CCCN=C(N)N)NC(=O)[C@H](CCCN=C(N)N)NC(=O)[C@H](CCN=C(N(C)C)N(C)C)NC(=O)[C@H](Cc1ccccc1)NC(=O)CNC(=O)[C@@H](CC(=O)O)NC(=O)[C@@H](N)Cc1ccc(O)cc1)C(=O)N[C@@H](CCCN=C(N)N)C(=O)N1CCC[C@H]1C(=O)N[C@@H](CCCCN)C(=O)N[C@@H](CC(C)C)C(=O)N[C@@H](CCCCN)C(N)=O` displayed an IC50 of 0.18 nM. The Ki in assay [2] is 0.14 nM; in [3] it was 7.52 nM; at Mu-type opioid receptor, 0.32 nM. This compound had a Relative potency in the assay listed under Cavia porcellus [4] of 122.
On the same counts, the results for `CC[C@H](C)[C@H](NC(=O)[C@H](CCCN=C(N)N)NC(=O)[C@H](CCCN=C(N)N)NC(=O)[C@H](CCCN=C(N(C)C)N(C)C)NC(=O)[C@H](Cc1ccccc1)NC(=O)CNC(=O)[C@@H](CC(=O)O)NC(=O)[C@@H](N)Cc1ccc(O)cc1)C(=O)N[C@@H](CCCN=C(N)N)C(=O)N1CCC[C@H]1C(=O)N[C@@H](CCCCN)C(=O)N[C@@H](CC(C)C)C(=O)N[C@@H](CCCCN)C(N)=O` are 1.78 nM, 0.36 nM, 14.2 nM, 0.28 nM and 12.
On to `CC[C@H](C)[C@H](NC(=O)[C@H](CCCN=C(N)N)NC(=O)[C@H](CCCN=C(N)N)NC(=O)[C@@H]1CNC(=O)C[C@@H](NC(=O)[C@@H](N)Cc2ccc(O)cc2)C(=O)NCC(=O)N[C@@H](Cc2ccccc2)C(=O)N1)C(=O)N[C@@H](CCCN=C(N)N)C(=O)N1CCC[C@@H]1C(=O)N[C@@H](CCCCN)C(=O)N[C@@H](CC(C)C)C(=O)N[C@@H](CCCCN)C(N)=O`, for which the Ki ratio entry in assay [5] is given as “kappa/mu/delta”.
`CC[C@H](C)[C@H](NC(=O)[C@H](CCCN=C(N)N)NC(=O)[C@H](CCCN=C(N)N)NC(=O)[C@@H]1CNC(=O)C[C@@H](NC(=O)[C@@H](N)Cc2ccc(O)cc2)C(=O)NCC(=O)N[C@@H](Cc2ccccc2)C(=O)N1)C(=O)N[C@@H](CCCN=C(N)N)C(=O)N1CCC[C@H]1C(=O)N[C@@H](CCCCN)C(=O)N[C@@H](CC(C)C)C(=O)N[C@@H](CCCCN)C(N)=O` [listing 2 of 2 here] returned a Relative potency in the assay filed under Cavia porcellus [4] of 138.
Turning to `CC[C@H](C)[C@H](NC(=O)[C@H](CCCN=C(N)N)NC(=O)[C@H](CCCN=C(N)N)NC(=O)[C@H](CN=C(N(C)C)N(C)C)NC(=O)[C@H](Cc1ccccc1)NC(=O)CNC(=O)[C@@H](CC(=O)O)NC(=O)[C@@H](N)Cc1ccc(O)cc1)C(=O)N[C@@H](CCCN=C(N)N)C(=O)N1CCC[C@H]1C(=O)N[C@@H](CCCCN)C(=O)N[C@@H](CC(C)C)C(=O)N[C@@H](CCCCN)C(N)=O`, half-maximal inhibition in the assay listed under Cavia porcellus [1] (IC50) was put at 0.46 nM. Besides, the Ki stood at 0.21 nM in assay [2], 4.31 nM in assay [3] and 0.16 nM on Mu-type opioid receptor. In the assay listed under Cavia porcellus [4], this compound showed a Relative potency of 48. Moreover, the Ki ratio entry in assay [6] is reported as “mu/kappa/delta”.
Consider `CC[C@H](C)[C@H](NC(=O)[C@H](CCCN=C(N)N)NC(=O)[C@H](CCCN=C(N)N)NC(=O)[C@H](CC(C)C)NC(=O)[C@H](Cc1ccccc1)NC(=O)CNC(=O)CNC(=O)[C@@H](N)Cc1ccc(O)cc1)C(=O)N[C@@H](CCCN=C(N)N)C(=O)N1CCC[C@H]1C(=O)N[C@@H](CCCCN)C(=O)N[C@@H](CC(C)C)C(=O)N[C@@H](CCCCN)C(N)=O` [listing 2 of 2 here], for which the Relative potency in the assay listed under Cavia porcellus [4] was found to be 100.
For the compound `CC[C@H](C)[C@H](NC(=O)[C@H](CCCN=C(N)N)NC(=O)[C@H](CCCN=C(N)N)NC(=O)[C@@H]1CCNC(=O)C[C@@H](NC(=O)[C@@H](N)Cc2ccc(O)cc2)C(=O)NCC(=O)N[C@@H](Cc2ccccc2)C(=O)N1)C(=O)N[C@@H](CCCN=C(N)N)C(=O)N1CCC[C@@H]1C(=O)N[C@@H](CCCCN)C(=O)N[C@@H](CC(C)C)C(=O)N[C@@H](CCCCN)C(N)=O`, the Ki ratio entry in assay [7] is listed as “kappa/mu/delta”.
The compound `CC[C@H](C)[C@H](NC(=O)[C@H](CCCN=C(N)N)NC(=O)[C@H](CCCN=C(N)N)NC(=O)[C@H](CC(C)C)NC(=O)[C@H](Cc1ccccc1)NC(=O)CNC(=O)[C@@H](CC(=O)O)NC(=O)[C@@H](N)Cc1ccc(O)cc1)C(=O)N[C@@H](CCCN=C(N)N)C(=O)N1CCC[C@H]1C(=O)N[C@@H](CCCCN)C(=O)N[C@@H](CC(C)C)C(=O)N[C@@H](CCCCN)C(N)=O` [listing 1 of 2 here] showed a Relative potency in the assay filed under Cavia porcellus [4] of 32.
In the assay filed under Cavia porcellus [1], `CC[C@H](C)[C@H](NC(=O)[C@H](CCCN=C(N)N)NC(=O)[C@H](CCCN=C(N)N)NC(=O)[C@@H]1CCCNC(=O)C[C@@H](NC(=O)[C@@H](N)Cc2ccc(O)cc2)C(=O)NCC(=O)N[C@@H](Cc2ccccc2)C(=O)N1)C(=O)N[C@@H](CCCN=C(N)N)C(=O)N1CCC[C@H]1C(=O)N[C@@H](CCCCN)C(=O)N[C@@H](CC(C)C)C(=O)N[C@@H](CCCCN)C(N)=O` returned an IC50 of 0.4 nM. Also, the results for the Ki (in assay [2]; in assay [3]; at Mu-type opioid receptor) were 0.68 nM, 14.1 nM and 0.19 nM, respectively. Besides, in the assay listed under Cavia porcellus [4], the Relative potency was determined as 55. In addition, the Ki ratio entry in [8] is “mu/kappa/delta”.
Take `CC[C@H](C)[C@H](NC(=O)[C@H](CCCN=C(N)N)NC(=O)[C@H](CCCN=C(N)N)NC(=O)[C@H](CC(C)C)NC(=O)[C@H](Cc1ccccc1)NC(=O)CNC(=O)[C@@H](CC(=O)O)NC(=O)[C@@H](N)Cc1ccc(O)cc1)C(=O)N[C@@H](CCCN=C(N)N)C(=O)N1CCC[C@H]1C(=O)N[C@@H](CCCCN)C(=O)N[C@@H](CC(C)C)C(=O)N[C@@H](CCCCN)C(N)=O` [listing 2 of 2 here]: in the assay listed under Cavia porcellus [1], half-maximal inhibition (IC50) was put at 0.46 nM. Besides, the Ki in assay [2] was found to be 0.45 nM; in assay [3] it was 0.044 nM; at Mu-type opioid receptor, 0.013 nM.
For `CC[C@H](C)[C@H](NC(=O)[C@H](CCCN=C(N)N)NC(=O)[C@H](CCCN=C(N)N)NC(=O)[C@@H]1CCNC(=O)C[C@@H](NC(=O)[C@@H](N)Cc2ccc(O)cc2)C(=O)NCC(=O)N[C@@H](Cc2ccccc2)C(=O)N1)C(=O)N[C@@H](CCCN=C(N)N)C(=O)N1CCC[C@H]1C(=O)N[C@@H](CCCCN)C(=O)N[C@@H](CC(C)C)C(=O)N[C@@H](CCCCN)C(N)=O` [listing 1 of 2 here], in that order: 0.23 nM, 0.13 nM, 12 nM and 0.17 nM.
As for `CC[C@H](C)[C@H](NC(=O)[C@H](CCCN=C(N)N)NC(=O)[C@H](CCCN=C(N)N)NC(=O)[C@@H]1CCNC(=O)C[C@@H](NC(=O)[C@@H](N)Cc2ccc(O)cc2)C(=O)NCC(=O)N[C@@H](Cc2ccccc2)C(=O)N1)C(=O)N[C@@H](CCCN=C(N)N)C(=O)N1CCC[C@H]1C(=O)N[C@@H](CCCCN)C(=O)N[C@@H](CC(C)C)C(=O)N[C@@H](CCCCN)C(N)=O` [listing 2 of 2 here], in the assay listed under Cavia porcellus [4], the Relative potency was determined as 96.

As usually defined, the IC50 is the concentration needed to halve the response being measured. As a reminder, the Ki is a dissociation constant, usually derived from enzyme kinetics or from competition with a known ligand.
